Screens deposited in PubChem BioAssay by Broad Institute.
ERAP1 inh = human ERAP1 aminopeptidase inhibitors, primary screen, biochemical, single point, plate reader; AID 652197, 2013; inhibition, % at 10.7 µM; Endoplasmic reticulum aminopeptidase 1 (Homo sapiens), Q9NZ08; actives 0.15% (n = 340,000); recombinant ERAP1, Leu-AMC fluorescence, 60 min;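 active = mean replicate inhibition of at least 30%, or all replicates individually reaching that 30% level; inactive = mean below 30% and not every replicate reaching it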;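 note: 0% = neutral control wells and 100% = L-leucinethiol positive control wells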
Ecoli rRNA inh = reduced GFP signal of wild-type E. coli, primary screen, bacterial rRNA inhibitor project, GFP/RFP fluorescence, OD600, single point; E. coli WT GFP vs humanized-ribosome RFP mutants, 24 h; hits give low values; DMSO median 0, no signal -100; GFP signal change (wild-type ribosome), % (test concentration not listed); actives 1.6% (n = 350,000); AID 720706, 2013;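 active = significant combined selectivity score with lowered wild-type GFP, culture density cut under 30%, mutant RFP and density less affected; inactive = any of these conditions unmet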
SIRT5 block = SIRT5 desuccinylase inhibitors, primary screen, biochemical, fluorescence imaging, single point, set 5 | AID 652115, 2013 | actives 1.1% (n = 330,000) | NAD-dependent protein deacylase sirtuin-5, mitochondrial (Homo sapiens), Q9NXA8 | Purified SirT5, succinyl-peptide AMC, trypsin-coupled fluorescence | inhibition, % at 15 µM; in the data active = inhibition above about 15%; inconclusive = no clear call, values can overlap the other calls
E-selectin induc = E-selectin induction in HUVECs, primary screen, imaging, HUVEC, immunofluorescence imaging, single point | P16581 | normalized: neutral wells 0, TNF-alpha wells 100 | activation, % at 7.58 µM | AID 686992, 2013 | actives 0.37% (n = 260,000);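 active = mean E-selectin-positive cell signal at least 10% of the positive control, reached in at least 60% of replicates, without over 20% cell loss; inconclusive = no rule given, readout overlaps actives, possibly toxicity-flagged; inactive = the rest, including those meeting only one limit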
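Read-out: % PE-positive cells | Test system: HUVEC | Doses: One compound dose added by pin transfer | Buffer or medium: EGM-2 over gelatin coat | Signal: Immunofluorescence imaging | Benchmarks: TNF-alpha, DMSO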
S100A4 MyoIIA = inhibitors of S100A4-myosin IIA peptide binding, primary screen, biochemical, fluorescence polarization, TAMRA-MyoIIA peptide. Protein S100-A4 (Homo sapiens), P26447. inhibition, % at 10.7 µM. actives 0.14% (n = 360,000). AID 652163, 2013;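 active = mean inhibition of at least 70% across replicates, with every replicate also reaching that level; inconclusive = mean inhibition reaches 70% but some replicates fall short; inactive = mean inhibition below 70%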
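Material: human S100A4 monomer with TAMRA-labelled myosin IIA peptide; buffer or medium: HEPES pH 7.2 with CaCl2, KCl, NaCl, DTT, Triton; compound dosing: one concentration per compound; schedule: 5 min incubation before reading; benchmarks: neutral control DMSO, positive control TFP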
MLL AF4-AF9 inh = inhibitors of AF4 peptide binding to AF9, primary screen, biochemical, AlphaScreen, biotin-AF4 peptide, FLAG-AF9, single point; Protein AF-9 (Homo sapiens), P42568; inhibition, % at 10 µM; actives 0.47% (n = 350,000); AID 651704, 2012;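 active = every replicate reaching a set inhibition limit, whatever the replicate mean, cut at about 25% in these data; inconclusive = mean inhibition reaches that limit but some replicates miss it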;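 note: 0% = plate neutral control median and 100% = total signal loss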
The depositor's hits bear a star; ? = inconclusive; / = not tested or not shown. This is a sample that favours compounds with a hit; in the whole collection about 3.4% have one here.

SMILES	ERAP1 inh	Ecoli rRNA inh	SIRT5 block	E-selectin induc	S100A4 MyoIIA	MLL AF4-AF9 inh
CO[C@H]1CN(C)C(=O)c2cc(NC(=O)C3CC3)ccc2OC[C@@H](C)N(Cc2cc(F)ccc2F)C[C@@H]1C	-1.7	-7.2	3.6	0.2	-2.3	43.5*
CC(C)CCN1CCN(Cc2cnc(N3CCCC3)s2)CC1CCO (centres undefined)	9.3	10.8	38.2*	1.0	-3.2	-1.3
COc1cccc(C(=O)Nc2ccc3c(c2)C(=O)N(C)C[C@H](OC)[C@@H](C)CN(CCc2ccccc2)[C@@H](C)CO3)c1	/	-4.3	18.3*	-0.2	-9.5	0.1
CCCNC(=O)C1(C)CCCN(C(=O)C2(c3ccc(Cl)cc3)CCCC2)C1 (centres undefined)	7.0	-4.8	29.9*	-0.2	-0.8	-4.0
Cc1cc(Br)ccc1NC(=O)C1CSC2(C)CCC(=O)N12 (centres undefined)	2.8	-2.3	0.5	/	-1.5	0.2
Cc1c(F)cccc1NC(=O)CCCCCC1NC(=O)NC1C (centres undefined)	-1.0	19.4	3.8	-0.4	-1.5	89.7*
COc1c(OC(C)=O)ccc(/C=C/c2ccc3ccccc3n2)c1[N+](=O)[O-]	5.1	-42.9*	1.8	/	1.7	-1.1
N#Cc1ccc(/C=C\c2nccc3c2[nH]c2ccccc23)cc1	-5.0	13.6	-0.5	2.3	1.3	-9.6
C[C@@H]1CCCCO[C@H](CN(C)C(=O)CCC(F)(F)F)[C@H](C)CN([C@@H](C)CO)C(=O)c2cc(NS(=O)(=O)c3cccs3)ccc2O1	/	-0.6	/	0.1	/	/
Cc1noc(C)c1NC(=O)N(C)C[C@@H]1Oc2ccc(NC(=O)CCN3CCOCC3)cc2C(=O)N([C@H](C)CO)C[C@@H]1C	1.3	3.3	2.4	-5.7	-1.0	-0.8
COc1ccc(NC(=O)Nc2ccc3c(c2)[C@@H]2C[C@H](CC(=O)NCc4ccc(-c5ccccc5)cc4)O[C@@H](CO)[C@@H]2O3)cc1	-0.2	0.8	-1.6	2.1	12.8	2.6
O=C1Nc2ccccc2C(=O)N2[C@H](c3ccccc3)[C@@H]3C(=O)N(Cc4ccccc4)C(=O)[C@@H]3[C@H]12	0.1	2.6	15.8*	-0.2	-13.8	5.5
N#Cc1c(NC(=O)c2ccccc2Cl)n(Cc2ccccc2)c2nc3ccccc3nc12	-2.0	-16.6*	-3.1	-0.8	-11.9	2.5
O=C(NCCO)N1c2ccccc2Sc2ccccc21	4.0	3.2	0.9	0.0	-4.9	-0.6
CC(C)n1cnc2c(N(C)c3cccc(Cl)c3)nc(N(CCO)CCO)nc21	-2.1	-33.2*	-6.8	-0.1	-3.2	0.8
COC(=O)c1c(Sc2ccccc2)c2ccccc2n1C	7.7	-5.5	-3.9	-0.1	-4.7	-0.7
O=C(c1cnn(C(=O)c2ccco2)c1)c1cc(Cl)cc(Cl)c1O	-0.2	-25.0*	-0.7	-0.6	-0.9	0.3
CCC(=O)N1C[C@@H](C)[C@@H](OC)CN(C)C(=O)c2cc(NC(=O)CC(F)(F)F)ccc2OC[C@@H]1C	-3.0	1.5	21.0*	0.1	-15.5	-4.2
Nc1ccc(N2CCN(CCCCN3C(=O)C4CCCN4C3=O)CC2)cc1 (centres undefined)	-2.8	6.5	-4.4	/	8.4	48.7*
CCCN1[C@@H]2c3ccc(-c4ccccc4OC)c(=O)n3C[C@@H]2[C@@H](CO)[C@@H]1C(=O)OC	0.0	4.1	2.4	-1.7	2.3	-0.7
O=C(Nc1ccc2c(c1)OCO2)N[C@@H]1CC[C@@H](CCNC(=O)C2CCCC2)O[C@H]1CO	3.8	3.1	-0.7	0.0	89.8*	-8.8
COCC(=O)Nc1ccc2c(c1)OC[C@H](C)N(CCc1ccccc1)C[C@H](C)[C@@H](OC)CN(C)C2=O	/	-7.7	/	/	/	/
O=C(N/N=C/c1ccccc1F)C(=O)N1CCCCCC1	3.1	3.4	4.8	0.0	0.4	0.5
Cc1cccn2c(=O)c3cc(S(=O)(=O)c4ccccc4)c(=N)n(Cc4ccco4)c3nc12	-8.1	0.3	0.1	-1.7	-2.7	-2.5
COc1cccc(/C=N/NC(=O)c2ccc(N3CCCC3=O)cc2)c1	-1.9	-19.0*	-5.9	-0.2	-1.4	0.4
